Test results reported in ChEMBL document CHEMBL1154269, “Isolation and structural elucidation of euryjanicins B-D, proline-containing cycloheptapeptides from the Caribbean marine sponge Prosuberites laughlini” (2009).
Active and inactive are the calls of the source. The rule behind the calls is not given here. Where a SMILES comes first, the peptide text is derived from it.

Key:
[1] = tested on: Mycobacterium tuberculosis; assay: Antituberculosis activity against Mycobacterium tuberculosis […] by alamar blue assay; type: functional, organism-based
IGROV-1 = assay: Cytotoxicity against human IGROV1 cells assessed as viable cells at 10 uM after 48 hrs by sulforhodamine B assay; type: functional; conditions: IGROV-1, 48 h, read-out: Activity
Procedure, shortened: (§1)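 Tested at a single high dose of 10−5 M across the full NCI 60 human cancer cell line panel. Read-out is percent growth of treated cells.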

Rift Valley fever virus = assay: Antiviral activity against Rift Valley fever virus; type: functional, organism-based
Microglia = assay: Antiinflammatory activity in LPS-stimulated rat neonatal microglia assessed as inhibition of PMA-stimulated superoxide anion production; type: functional
UO-31 = assay: Cytotoxicity against human UO31 cells assessed as viable cells at 10 uM after 48 hrs by sulforhodamine B assay; type: functional; conditions: UO-31, 48 h, read-out: Activity; procedure, shortened: as §1
Influenza B virus = assay: Antiviral activity against Influenza B; type: functional, organism-based
LOX IMVI = assay: Cytotoxicity against human LOXIMVI cells assessed as viable cells at 10 uM after 48 hrs by sulforhodamine B assay; type: functional; conditions: read-out: Activity; procedure, shortened: as §1
West Nile virus = assay: Antiviral activity against WNV; type: functional, organism-based
Plasmodium falciparum = assay: Antimalarial activity against Plasmodium falciparum W2 clone after 48 hrs by fluorescence microplate reader assay; type: functional, organism-based
Hepatitis B virus = assay: Antiviral activity against HBV; type: functional, organism-based
[2] = tested on: Respiratory syncytial virus; assay: Antiviral activity against RSV A; type: functional, organism-based
NCI-H522 = assay: Cytotoxicity against human NCI-H522 cells assessed as cell viability at 10 uM after 48 hrs by sulforhodamine B assay; type: functional; conditions: NCI-H522, 48 h, read-out: Activity; procedure, shortened: as §1
Human alphaherpesvirus 2 = assay: Antiviral activity against HSV2; type: functional, organism-based
Influenza A virus = assay: Antiviral activity against Influenza A H5N1; type: functional, organism-based
Human alphaherpesvirus 1 = assay: Antiviral activity against HSV1; type: functional, organism-based

Compound	Activity [1]	viability at 10 µM (IGROV-1)	Activity (Rift Valley fever virus)	Activity (Microglia)	viability at 10 µM (UO-31)	Activity (Influenza B virus)	viability at 10 µM (LOX IMVI)	Activity (West Nile virus)	Activity (Plasmodium falciparum)	Activity (Hepatitis B virus)	Activity [2]	viability at 10 µM (NCI-H522)	Activity (Human alphaherpesvirus 2)	Activity (Influenza A virus)	Activity (Human alphaherpesvirus 1)
CC[C@H](C)[C@@H]1NC(=O)[C@H]([C@@H](C)CC)NC(=O)[C@H]([C@@H](C)CC)NC(=O)[C@@H]2CCCN2C(=O)[C@H]([C@H](C)O)NC(=O)[C@@H]2CCCN2C(=O)[C@@H]2CCCN2C(=O)[C@H](CC(C)C)NC1=O [DOMINICIN]	inactive	100%	inactive	inactive	32.8%	inactive	100%	inactive	inactive	inactive	inactive	100%	inactive	inactive	inactive
CC(C)[C@@H]1NC(=O)[C@H](Cc2ccccc2)NC(=O)[C@@H]2CCCN2C(=O)[C@H]([C@@H](C)O)NC(=O)[C@H](C)NC(=O)[C@@H]2CCCN2C(=O)[C@@H]2CCCN2C1=O [EURYJANICIN B] (cyclo(ATPFVPP))	inactive	91.3%	inactive	inactive	76.3%	inactive	88.6%	inactive	inactive	inactive	inactive	83.9%	inactive	inactive	inactive
CC[C@@H](C)[C@@H]1NC(=O)[C@@H]2CCCN2C(=O)[C@H](Cc2ccccc2)NC(=O)[C@H](CC(C)C)NC(=O)[C@@H]2CCCN2C(=O)[C@H]([C@H](C)CC)NC(=O)[C@H](CO)NC1=O [EURYJANICIN C]	inactive	100%	inactive	inactive	83.4%	inactive	88%	inactive	inactive	inactive	inactive	95.1%	inactive	inactive	inactive
CC[C@@H](C)[C@@H]1NC(=O)[C@@H]2CCCN2C(=O)[C@H](CO)NC(=O)[C@H](Cc2ccccc2)NC(=O)[C@H]([C@H](C)CC)NC(=O)[C@@H]2CCCN2C(=O)[C@H](Cc2ccccc2)NC1=O [EURYJANICIN D]	inactive	100%	inactive	inactive	82.7%	inactive	87.6%	inactive	inactive	inactive	inactive	94.6%	inactive	inactive	inactive
